Laboratory results as given in ChEMBL document CHEMBL1131191, “De novo design, synthesis, and biological activities of high-affinity and selective non-peptide agonists of the delta-opioid receptor” (J Med Chem, 1998).

Legend:
[1] = biological target: Delta-type opioid receptor (Rattus norvegicus, UniProt P33533); assay: Binding affinity was measured against Opioid receptor delta 1 using [3H]p-Cl-DPDPE as radioligand.
[2] = biological target: Mu-type opioid receptor (Cavia porcellus) (UniProt P97266); assay: Tested for electrically induced smooth muscle contractions from guinea pig ileum expressed in mu opioid receptors at 60 uM; format: functional, tissue-based
Sequence of Mu-type opioid receptor (Cavia porcellus) (P97266 whole entry): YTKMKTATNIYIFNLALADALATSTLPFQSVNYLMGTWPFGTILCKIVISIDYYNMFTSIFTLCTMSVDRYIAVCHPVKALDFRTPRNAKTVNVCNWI

[3] = biological target: Opioid receptors; mu & delta (Homo sapiens) (UniProt P41143+P35372); assay: It is the ratio of EC50(mu receptor) to that of EC50 for(delta receptor); format: functional
Sequence of Opioid receptors; mu & delta (Homo sapiens) (P35372 whole entry, looked up): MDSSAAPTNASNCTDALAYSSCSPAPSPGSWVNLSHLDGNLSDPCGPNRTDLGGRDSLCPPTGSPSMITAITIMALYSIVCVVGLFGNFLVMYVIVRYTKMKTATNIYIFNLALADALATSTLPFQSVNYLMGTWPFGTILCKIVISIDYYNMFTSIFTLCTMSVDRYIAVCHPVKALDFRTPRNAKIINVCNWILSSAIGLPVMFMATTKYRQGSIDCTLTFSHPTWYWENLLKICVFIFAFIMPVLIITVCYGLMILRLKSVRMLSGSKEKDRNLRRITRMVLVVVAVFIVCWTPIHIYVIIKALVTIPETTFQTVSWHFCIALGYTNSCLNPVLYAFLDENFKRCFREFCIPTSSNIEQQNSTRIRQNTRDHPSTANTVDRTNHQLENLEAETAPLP
Sequence of Opioid receptors; mu & delta (Homo sapiens) (P41143 whole entry, looked up): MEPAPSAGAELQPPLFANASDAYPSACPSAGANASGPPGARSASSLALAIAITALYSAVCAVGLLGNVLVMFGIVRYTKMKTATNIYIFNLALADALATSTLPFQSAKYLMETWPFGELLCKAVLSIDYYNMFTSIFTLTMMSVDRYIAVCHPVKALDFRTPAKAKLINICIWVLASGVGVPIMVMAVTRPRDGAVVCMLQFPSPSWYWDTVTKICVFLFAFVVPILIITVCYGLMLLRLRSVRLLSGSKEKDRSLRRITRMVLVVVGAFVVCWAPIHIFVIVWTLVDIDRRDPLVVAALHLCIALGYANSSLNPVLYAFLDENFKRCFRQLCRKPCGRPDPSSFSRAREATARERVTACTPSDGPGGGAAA

Cavia porcellus = species on record: Cavia porcellus; assay: mu-opioid receptor antagonistic activity was measured in guinea pig ileum.; format: functional
[4] = biological target: Delta-type opioid receptor (Mus musculus, UniProt P32300); assay: Tested for electrically induced smooth muscle contractions from mouse vas deferens expressed in delta opioid receptors; format: functional
Sequence of Delta-type opioid receptor (Mus musculus, UniProt P32300) (P32300 whole entry): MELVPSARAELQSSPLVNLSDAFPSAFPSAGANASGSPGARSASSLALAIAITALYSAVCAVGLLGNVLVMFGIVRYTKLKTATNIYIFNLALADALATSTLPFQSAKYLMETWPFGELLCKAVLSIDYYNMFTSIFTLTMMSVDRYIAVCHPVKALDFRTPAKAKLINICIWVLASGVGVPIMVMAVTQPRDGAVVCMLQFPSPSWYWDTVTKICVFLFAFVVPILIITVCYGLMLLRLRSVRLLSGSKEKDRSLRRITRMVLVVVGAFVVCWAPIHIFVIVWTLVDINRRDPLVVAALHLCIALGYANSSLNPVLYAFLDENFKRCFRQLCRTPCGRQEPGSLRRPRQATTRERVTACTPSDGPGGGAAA
In short: (§1)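 Electrically stimulated contractions of male Hartley guinea pig ileum longitudinal muscle–myenteric plexus (1 g tension, 0.4-ms pulses) or male ICR mouse vas deferens (0.5 g, 2.0-ms pulses, Mg-free Krebs). Baths at 37 °C, oxygenated Krebs, 0.1 Hz, supramaximal voltage. Agonist left 3 min. Percent inhibition of twitch height, IC50 from Hill fit, ≥4 tissues.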

Mu-type opioid receptor [5] = biological target: Mu-type opioid receptor (Rattus norvegicus, UniProt P33535); assay: Binding affinity was measured against Opioid receptor mu 1 using [3H]-DAMGO as radioligand.
Sequence of Mu-type opioid receptor (Rattus norvegicus, UniProt P33535) (P33535 whole entry): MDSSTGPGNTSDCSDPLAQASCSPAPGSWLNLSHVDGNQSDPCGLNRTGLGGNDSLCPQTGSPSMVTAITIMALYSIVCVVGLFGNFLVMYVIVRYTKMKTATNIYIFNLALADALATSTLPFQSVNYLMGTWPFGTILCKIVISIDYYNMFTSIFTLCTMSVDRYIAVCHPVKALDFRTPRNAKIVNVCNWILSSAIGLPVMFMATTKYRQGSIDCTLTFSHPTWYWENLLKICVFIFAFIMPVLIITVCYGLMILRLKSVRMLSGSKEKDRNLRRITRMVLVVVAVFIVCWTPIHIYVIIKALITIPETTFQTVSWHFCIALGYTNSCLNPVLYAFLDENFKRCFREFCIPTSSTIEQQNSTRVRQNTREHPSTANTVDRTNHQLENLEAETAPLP

[6] = biological target: Delta-type opioid receptor (Homo sapiens, UniProt P41143); assay: Binding affinity was measured against cloned human Opioid receptor delta 1 (wild-type,Wt)
Sequence of Delta-type opioid receptor (Homo sapiens, UniProt P41143) (P41143 whole entry): as the sequence (P41143 whole entry, looked up) above

Mu-type opioid receptor [7] = biological target: Mu-type opioid receptor (Cavia porcellus, UniProt P97266); assay: Tested for electrically induced smooth muscle contractions from guinea pig ileum expressed in mu opioid receptors; format: functional, tissue-based; in short: as §1
Sequence of Mu-type opioid receptor (Cavia porcellus, UniProt P97266) (P97266 whole entry): as the sequence (P97266 whole entry) above

Sequence of Delta-type opioid receptor (Rattus norvegicus, UniProt P33533) (P33533 whole entry): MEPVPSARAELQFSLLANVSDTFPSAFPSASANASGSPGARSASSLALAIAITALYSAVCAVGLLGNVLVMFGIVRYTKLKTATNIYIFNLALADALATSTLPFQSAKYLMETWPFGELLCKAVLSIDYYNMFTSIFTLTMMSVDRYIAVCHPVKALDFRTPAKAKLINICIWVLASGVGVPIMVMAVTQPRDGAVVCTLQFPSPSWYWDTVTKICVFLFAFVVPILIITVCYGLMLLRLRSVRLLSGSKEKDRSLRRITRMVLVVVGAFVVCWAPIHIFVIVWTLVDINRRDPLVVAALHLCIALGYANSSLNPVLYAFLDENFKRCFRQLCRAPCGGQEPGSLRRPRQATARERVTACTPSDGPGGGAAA

Structure (SMILES): Cc1cc(O)cc(C)c1[C@@H](C)[C@H](N)C(=O)N[C@H]1C(=O)NCC(=O)N[C@@H](Cc2ccccc2)C(=O)N[C@@H](C(=O)O)C(C)(C)SSC1(C)C
- IC50 [1]: 0.005 µM
- inhibition [2]: 0%
- Selectivity [3]: > 33000
- IC50 (Cavia porcellus): 5 µM
- EC50 [4]: 0.0018 µM
- IC50 (Mu-type opioid receptor [5]): 4.3 µM

Structure (SMILES): C=CCN1C[C@H](C)N([C@H](c2ccc(C(=O)N(CC)CC)cc2)c2cccc(OC)c2)C[C@H]1C [SNC-80]
- IC50 (Mu-type opioid receptor [5]): 2.5 µM

Structure (SMILES): CC(C)(C)c1ccc(C(c2cccc(O)c2)N2CCN(Cc3ccccc3)CC2)cc1 (stereo in doubt)
- IC50 [6]: 0.00551 µM
- EC50 (Mu-type opioid receptor [7]): 39 µM
- EC50 [4]: 0.085 µM

Structure (SMILES): CC(C)CC(c1cccc(O)c1)N1CCN(Cc2ccccc2)CC1 (centres undefined)
- IC50 [1]: 0.42 µM
- IC50 (Mu-type opioid receptor [5]): 2.1 µM

Structure (SMILES): CC(C)(C)c1ccc(C(c2cccc(O)c2)N2CCN(Cc3ccccc3)CC2)cc1 (single isomer, unassigned; (-))
- EC50 (Mu-type opioid receptor [7]): 7.6 µM
- EC50 [4]: 0.36 µM

Structure (SMILES): Oc1cccc(C(c2ccc(-c3ccccc3)cc2)N2CCN(Cc3ccccc3)CC2)c1 (centres undefined)
- IC50 [1]: 0.031 µM
- IC50 (Mu-type opioid receptor [5]): 27 µM

Structure (SMILES): C=CCN1C[C@H](C)N([C@H](c2ccc(C(=O)N(CC)CC)cc2)c2cccc(O)c2)C[C@H]1C
- IC50 [1]: 0.00031 µM

Structure (SMILES): COc1cccc(C(c2ccc(C(C)(C)C)cc2)N2CCN(Cc3ccccc3)CC2)c1 (centres undefined)
- IC50 [1]: 1.8 µM
- IC50 (Mu-type opioid receptor [5]): > 8 µM

Structure (SMILES): Oc1cccc(C(c2ccccc2)N2CCN(Cc3ccccc3)CC2)c1 (centres undefined)
- IC50 [1]: 0.034 µM
- Selectivity [3]: 7.1
- EC50 (Mu-type opioid receptor [7]): 1.25 µM
- EC50 [4]: 0.174 µM
- IC50 (Mu-type opioid receptor [5]): 0.5 µM

Structure (SMILES): CC(C)(C)c1ccc(C(c2cccc(O)c2)N2CCN(Cc3ccccc3)CC2)cc1 (single isomer, unassigned; (+))
- EC50 (Mu-type opioid receptor [7]): 3 µM
- EC50 [4]: 0.21 µM

Structure (SMILES): Oc1cccc(CN2CCN(Cc3ccccc3)CC2)c1
- IC50 [1]: 6.4 µM

Structure (SMILES): CC(c1cccc(O)c1)N1CCN(Cc2ccccc2)CC1 (centres undefined)
- IC50 [1]: 0.61 µM
- IC50 (Mu-type opioid receptor [5]): 0.78 µM
